In ChEMBL document CHEMBL1125666, “In vitro evaluation of phosphocholine and quaternary ammonium containing lipids as novel anti-HIV agents” (J Med Chem, 1991):

Tests used:
[1] = tested on: Human immunodeficiency virus 1; assay: Differential selectivity measured as the ratio of CEM-SS cell growth IC50 vs HIV plaque formation IC50.; type: functional
Procedure, shortened: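 Selectivity index taken as CEM-SS growth IC50 (48 h suspension culture, [3H]thymidine uptake) divided by HIV-1 syncytial plaque IC50 (day-5 plaque count in CEM-SS monolayers, 60–90 PFU). Both IC50s come from twofold dilutions over 0.03–20.0 μM.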

[2] = tested on: Human immunodeficiency virus 1; assay: In vitro inhibition of HIV-1 plaque formation; type: functional, organism-based
Procedure, shortened: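 HIV-1 syncytial plaque assay. CEM-SS cells in log phase, washed in PBS, 50 000 per well in serum-free RPMI-1640 on poly-L-lysine-coated wells, 30 min at 37 °C, 5% CO2. Inoculated with HIV-1 (60–90 PFU). After 60 min, overlay with or without compound at serial twofold dilutions, 0.03–20.0 μM. Second overlay on day 3. Plaques counted on day 5 to give IC50. Mean ± SD, n ≥ 3, or a single experiment.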

[3] = tested on: CEM-SS cells (Homo sapiens); assay: In vitro inhibition of CEM-SS cell growth by 50 %

Row | SMILES | Ratio [1] | IC50 [2] [nM] | IC50 [3] [nM]
1 | CCCCCCCCCCCCCCCCSCC(C[N+](C)(C)CC(O)CO)OC.[Br-] (stereo not drawn) | 4.1 | 490 | 2000
2 | CCCCCCCCCCCCCCCCOCC(CP(=O)([O-])OCC[n+]1ccccc1)OC (stereo not drawn) | 3.5 | 2200 | 7700
3 | CCCCCCCCCCCCCCCCCCOCC[N+](C)(C)CC(O)CO.[I-] (stereo not drawn) | 14.5 | 200 | 2900
4 | CCCCCCCCCCCCCCCCSCCOP(=O)([O-])OCC[N+](C)(C)C | 27.1 | 280 | 7600
5 | CCCCCCCCCCCCCCCCOCC(C[n+]1ccccc1)OCC.[Br-] (stereo not drawn) | 5.2 | 210 | 1100
6 | CCCCCCCCCCCCCCCCSCC(C[N+](C)(C)CCO)OC.[Br-] (stereo not drawn) | 5.7 | 370 | 2100
7 | CCCCCCCCCCCCCCCCOCC(COP(=O)(O)OCCNC(C)(C)C)OCC (stereo not drawn) |  | > 5000 | 10000
8 | CCCCCCCCCCCCCCCCOCC(COP(=O)(O)OCCNC(C)C)OCC (stereo not drawn) |  | > 5000 | 7000
9 | CCCCCCCCCCCCCCCCCC(=O)NCCOP(=O)([O-])OCC[N+](C)(C)C | 68.7 | 280 | 19300
10 | CCCCCCCCCCCCCCCC(=O)NCC(COP(=O)([O-])OCC[N+](C)(C)C)OC (stereo not drawn) | 26.6 | 930 | 24700
11 | CCCCCCCCCCCCCCCC(=O)NCC(COP(=O)([O-])OCC[N+](C)(C)C)OCC (stereo not drawn) | 41.3 | 460 | 19000
12 | CCCCCCCCCCCCCCCCOCC(CN(C)CCO)OC (stereo not drawn) | 1.5 | 2100 | 3200
13 | CCCCCCCCCCCCCCCCOCC(COP(=O)([O-])OCC[n+]1ccccc1)OCC (stereo not drawn) | 1.7 | 4700 | 8100
14 | CCCCCCCCCCCCCCCCCCSCC(C[N+](C)(C)CCCO)OC.[I-] (stereo not drawn) | 9.8 | 410 | 4000
15 | CCCCCCCCCCCCCCCCCCOCC(COP(=O)([O-])OCC[N+](C)(C)C)OCC (stereo not drawn) | 11.1 | 270 | 3000
16 | CCCCCCCCCCCCCCCCOCC(C[N+](C)(C)C)OC.[Br-] (stereo not drawn) | 2.1 | 520 | 1100

Row | SMILES | Ratio [1] | IC50 [2] [nM] | IC50 [3] [nM]
17 | CCCCCCCCCCCCCCCCSCC(COP(=O)([O-])OCC[N+](C)(C)C)OCC (stereo not drawn) | 5.9 | 700 | 4100
18 | CCCCCCCCCCCCCCCCCCNC(=O)NCC(COP(=O)([O-])OCC[N+](C)(C)C)OCC (stereo not drawn) | 13.5 | 570 | 7700
19 | CCCCCCCCCCCCCCCCOCC[N+](C)(C)CCO.[I-] | 15.6 | 380 | 6000
20 | CCCCCCCCCCCCCCCCCCS(=O)(=O)CC(COP(=O)([O-])OCC[N+](C)(C)C)OCC (stereo not drawn) | 7.5 | 1200 | 9000
21 | CCCCCCCCCCCCCCCCSCC(C[N+](C)(C)C)OC.[Br-] (stereo not drawn) | 13.4 | 390 | 5300
22 | CCCCCCCCCCCCCCCCOCC[N+](C)(C)CCCO.[I-] | 6.1 | 240 | 1500
23 | CCCCCCCCCCCCCCCCOCC(CO)OCC (stereo not drawn) |  | > 5000 | > 20000
24 | CCCCCCCCCCCCCCCCSCC(C[N+](C)(C)CCO)OCC.[Br-] (stereo not drawn) | 8.1 | 630 | 5100
25 | CCCCCCCCCCCCCCCCCCCC(=O)NCC(COP(=O)([O-])OCC[N+](C)(C)C)OCC (stereo not drawn) | 29.4 | 160 | 4700
26 | CCCCCCCCCCCCCCCCOCC(C[N+]1(CO)CCCCC1)OCC.[I-] (stereo not drawn) | 8 | 300 | 2400
27 | CCCCCCCCCCCCCCCCCC(=O)NCC(COP(=O)([O-])OCC[N+](C)(C)C)OC (stereo not drawn) | 47.3 | 300 | 14200
28 | CCCCCCCCCCCCCCCCCC(=O)NCC(COP(=O)([O-])OCC[N+](C)(C)C)OCC (stereo not drawn) | 84.4 | 160 | 13500
29 | CCCCCCCCCCCCCCCCCCSCC(COP(=O)([O-])OCC[N+](C)(C)C)OC (stereo not drawn) | 7.8 | 490 | 3800
30 | CCCCCCCCCCCCCCCCCCOCC(COP(=O)([O-])OCC[N+](C)(C)C)OC (stereo not drawn) [EDELFOSINE] | 4.3 | 920 | 4000
31 | Cc1cn([C@H]2C[C@H](N=[N+]=[N-])[C@@H](CO)O2)c(=O)[nH]c1=O [ZIDOVUDINE] |  |  | 5600
